Hits are enriched below; roughly 1.1% of the tested compounds scored in any of these assays.
Furin inhibitor: human furin inhibitors, primary screen, biochemical, fluorescence intensity | P09958 | purified furin, fluorogenic substrate cleavage | inhibition, % at 20 µM or 30 µM | hit rate 0.061% among 220,000 | AID 463115, 2010; in the data active = inhibition above about 25%
hK5 inh: human KLK5 protease inhibitors, primary screen, biochemical, 1536-well | Kallikrein-5 (Homo sapiens), Q9Y337 | recombinant hK5, fluorogenic AMC substrate cleavage | inhibition, % at 5 µM | hit rate 0.59% among 210,000 | AID 873, 2007;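 active = inhibition of 40% or more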;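 also: 0% = enzyme controls without compound and 100% = no-enzyme blanks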
FXIIa inh 1536: human FXIIa protease inhibitors, primary screen, biochemical, 1536-well | purified FXIIa, Boc-QGR-AMC fluorogenic substrate, 2 h | inhibition, % at 5 µM | hit rate 0.3% among 220,000; in the data active = inhibition above about 40%;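 also: 0% = enzyme with no compound and 100% = blank without enzyme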
Target sequence (P00748 20-372 limits assumed): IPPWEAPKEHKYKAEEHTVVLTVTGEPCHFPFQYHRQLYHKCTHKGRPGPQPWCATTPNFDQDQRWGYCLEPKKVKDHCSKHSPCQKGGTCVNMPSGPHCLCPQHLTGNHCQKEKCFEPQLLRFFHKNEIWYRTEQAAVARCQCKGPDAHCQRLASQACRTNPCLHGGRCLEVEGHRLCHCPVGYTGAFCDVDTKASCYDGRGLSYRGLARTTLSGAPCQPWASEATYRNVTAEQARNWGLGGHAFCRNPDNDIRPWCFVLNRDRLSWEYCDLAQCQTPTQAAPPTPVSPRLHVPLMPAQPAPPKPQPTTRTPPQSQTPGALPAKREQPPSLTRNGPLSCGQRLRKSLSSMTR
Target sequence (P00748 373-615 limits assumed): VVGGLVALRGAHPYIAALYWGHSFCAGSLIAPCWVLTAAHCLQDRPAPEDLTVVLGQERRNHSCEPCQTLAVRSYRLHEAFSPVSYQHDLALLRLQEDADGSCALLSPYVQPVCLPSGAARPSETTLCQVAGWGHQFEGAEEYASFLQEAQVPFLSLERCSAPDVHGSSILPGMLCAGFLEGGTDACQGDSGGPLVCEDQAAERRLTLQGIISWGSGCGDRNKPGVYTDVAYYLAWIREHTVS
FXIa inh 1536: human FXIa protease inhibitors, primary screen, biochemical, 1536-well; Coagulation factor XI (Homo sapiens), P03951; purified FXIa, Boc-Glu-Ala-Arg-AMC fluorogenic substrate; inhibition, % at 5 µM; hit rate 0.14% among 220,000;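 active = inhibition of at least 40%; inactive = inhibition below 40%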;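 also: fluorescence of freed AMC excited at 355 nm; 0% = enzyme without compound and 100% = no enzyme blank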
Thrombin inh: human alpha-thrombin inhibitors, primary screen, counter-screen for coagulation protease inhibitor project, biochemical, 1536-well, fluorogenic AMC substrate; hit rate 0.26% among 220,000; Prothrombin (Homo sapiens), P00734; Boc-VPR-AMC fluorogenic substrate cleavage; inhibition, % at 5 µM;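 active = inhibition at or above 40%; inactive = inhibition below 40%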;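 also: 0% = enzyme with no compound and 100% = wells without enzyme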
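signal = AMC fluorescence, 355/460 nm | material = human alpha-thrombin enzyme | control set = enzyme without compound as high, wells lacking enzyme as low | times = reaction at room temperature | read-out basis = percent inhibition scaled between no-compound controls and no-enzyme blanks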
Starred values were filed as active, the others as inactive; . = not tested or not shown.

SMILES	Furin inhibitor	hK5 inh	FXIIa inh 1536	FXIa inh 1536	Thrombin inh
COc1cccc(CN2CCN(Cc3nc(C(C)C)cs3)CC2CCO)c1 (stereo not given)	-30	4	8	-1	-2
Cc1nn(Cc2ccccc2)c(Cl)c1/C=C/C(=O)OCC(=O)N(C)C1CCS(=O)(=O)C1 (stereo not given)	-16	-2	5	-3	4
Cc1nnc(NC(=O)c2cccc(F)c2)s1	-17	44*	16	4	7
Cc1nnc(SCc2nnc(-c3ccccc3Br)o2)n1-c1ccccc1	-14	-21	1	-7	41*
CCn1c(C)nc2cc(C(=O)NNC(=S)Nc3ccc(C)cc3)ccc21	-3	17	51*	31	43*
CC(C)(C)C(=O)COC(=O)CNC(=O)c1ccc(Oc2ccccc2)cc1	-18	44*	34	1	5
O=c1cc(CO)occ1OCc1cccc(F)c1	-4	40*	9	-7	5
CCOC(=O)C(C(=O)NCc1cccc(OC)c1)c1ncc(C(F)(F)F)cc1Cl (stereo not given)	-12	36	45*	19	25
Cc1nc(NC(=O)c2ccc(Cl)cc2)sc1-c1csc(Nc2cccc(F)c2)n1	-2	19	5	-1	0
CN(C)c1ccc(CNc2nc(-c3ccccc3)nn2S(C)(=O)=O)cc1	-13	-12	3	-8	-7
Cc1cc(/C=C(\C#N)C(=O)Nc2ccc(Cl)cc2)c(C)n1-c1ccc(N2CCOCC2)c([N+](=O)[O-])c1	-7	-4	20	12	4
N#CC1=C(N)NC(SCc2ccc(Cl)cc2)=C(C#N)C12CCCCC2	-11	25	1	-7	-4
Cc1cc(N(C)C)c(C#N)c(NCc2ccccc2)n1	-29	64*	27	3	19
Cc1ccc(C(=O)N/C(=C/c2ccccc2)C(=O)NCC2CCCO2)cc1 (stereo not given)	-19	.	9	0	-1
O=[N+]([O-])c1cc(Cl)ccc1-c1nc(-c2ccncc2)no1	-18	.	9	3	2
NC(=O)CSc1nnc(-c2cc(-c3ccc(Cl)cc3)nc3ccccc23)o1	-14	-1	3	2	-3
CCOC(=O)C1C(=O)NC(c2ccccc2)=NC1c1ccc(O)c(OC)c1 (stereo not given)	-30	.	6	-3	-13
CCCCC(=O)Nc1ncc2c(n1)CC(C)(C)CC2=O	-26	-3	-5	-7	0
COCCNC(=O)c1nn(-c2cc(OC)cc(OC)c2)c(=O)c2ccccc12	-15	66*	18	15	8
CCn1cc(C(=O)N2CC(C)CC(C)C2)c(=O)c2cc(S(=O)(=O)N3CCOCC3)ccc21 (stereo not given)	-11	-11	18	0	-7
CCCn1cnc2cc(NCc3cccc(OC)c3O)ccc21	-38	-5	19	5	-2
COc1cccc(C(=O)NNC(=O)Cc2ccc([N+](=O)[O-])cc2)c1	-4	10	-8	-11	44*
COC(=O)c1ccc(NC2CC(=O)N(c3ccccc3C)C2=O)cc1 (stereo not given)	1	27	31	-1	45*
Cn1c(SCC(=O)N2CCc3ccccc3C2)nnc1-c1cccs1	-10	43*	22	19	18
NS(=O)(=O)c1cccc(NC(=O)CSc2nc3ccccc3[nH]2)c1	-12	-4	10	7	-2
SMILES	Furin inhibitor	hK5 inh	FXIIa inh 1536	FXIa inh 1536	Thrombin inh
CC(=O)c1c(NCc2ccccc2)nc(=O)n(-c2ccccc2)c1C	-16	70*	11	2	11
Cc1ccc(C(=O)NCC(=O)OC(C)C(=O)Nc2ccc(N3CCOCC3)cc2)s1 (stereo not given)	-3	77*	82*	44*	5
Brc1ccc(/C=N/n2cnnc2)s1	-13	2	6	-1	-2
Cc1cc(Cl)ccc1OCCCC(=O)N1CCOCC1	29*	-14	1	5	-4
Cc1cccc(/N=C/c2c(O)[nH]c3ccccc23)n1	-3	15	14	9	8
Cc1cccn2c(CN3CCNC(=O)CC3)c(C(=O)N(C)CCc3ccccc3)nc12	-14	.	1	-2	-4
Cc1cc(F)ccc1S(=O)(=O)Nc1ncnc2sc3c(c12)CCC3	-9	11	23	41*	2
CCCCNC(=O)CC(NS(=O)(=O)c1ccc(C)cc1)c1ccco1 (stereo not given)	-21	0	14	10	1
COc1cc(NC(=O)c2cccs2)c(OC)cc1NC(=O)CCC(=O)Nc1ccc2ncccc2c1	3	54*	15	27	19
CCCn1c(/N=C/c2ccc3c(c2)OCO3)nc2ccccc21	-18	43*	12	5	14
O=C(CC(c1ccc(F)cc1)c1ccco1)N1CCCC1 (stereo not given)	-11	3	10	1	-3
Cc1ccc(CNC(=O)CSc2nc3ccsc3c(=O)n2NC(=O)c2ccccc2)cc1	-8	-3	1	-2	-7
COc1cccc(CNc2ccc3c(c2)ncn3C(C)C)c1OC	-18	58*	37	7	30
CC(=O)N1CCC(N2CCN(c3ccccc3F)CC2)CC1	-8	7	60*	32	1
Cc1ccc(COc2coc(CO)cc2=O)cc1	-30	3	-8	-5	1
Cc1cc(C)n(/N=C/c2ccccc2)c(=O)c1C#N	-6	-11	57*	0	-6
COc1ccc(CN2C(=O)c3ccccc3C2C(=O)NC2CCCCCC2)c(OC)c1 (stereo not given)	-9	22	33	31	47*
Cc1cc(C)nc(Nc2ccccc2Br)n1	-17	59*	20	20	45*
CCSc1nnc(N2C(=O)CC(c3ccsc3)C3=C2CC(C)(C)CC3=O)s1 (stereo not given)	-14	53*	18	5	9
CNC(=S)N/N=C/c1ccco1	-10	4	13	3	4
COc1ccc(S(=O)(=O)Nc2cc(C)c(O)cc2C(C)C)cc1	-11	-3	5	3	-4
O=C(c1ccco1)n1nc(-c2cccnc2)nc1NCc1ccco1	-17	4	19	11	96*
CCN(CC)S(=O)(=O)c1cc(C(=O)Nc2nncs2)c(Cl)cc1Cl	-9	62*	3	3	15
CCOC(=O)CC(=O)CSc1ncnc2c1nnn2-c1ccc(OC)cc1	-18	-13	6	-4	3
CCOC(=O)N1CCC(Nc2ncnc3c2cnn3-c2ccc(C)cc2C)CC1	-10	44*	17	15	17
CC(C)C(=O)n1nc(-c2cccnc2)nc1NCc1cccs1	-25	-6	-3	13	100*
